This passage reports Ki and Efficacy results from ChEMBL document CHEMBL1133060, “N-(indol-3-ylglyoxylyl)piperidines: high affinity agonists of human GABA-A receptors containing the alpha1 subunit” (Bioorg Med Chem Lett, 2000).

Assay [1] has as its target T1, GABA-A receptor; alpha-1/beta-2/gamma-2 (Homo sapiens, UniProt P14867+P18507+P47870).
T1 sequence (P14867 whole entry): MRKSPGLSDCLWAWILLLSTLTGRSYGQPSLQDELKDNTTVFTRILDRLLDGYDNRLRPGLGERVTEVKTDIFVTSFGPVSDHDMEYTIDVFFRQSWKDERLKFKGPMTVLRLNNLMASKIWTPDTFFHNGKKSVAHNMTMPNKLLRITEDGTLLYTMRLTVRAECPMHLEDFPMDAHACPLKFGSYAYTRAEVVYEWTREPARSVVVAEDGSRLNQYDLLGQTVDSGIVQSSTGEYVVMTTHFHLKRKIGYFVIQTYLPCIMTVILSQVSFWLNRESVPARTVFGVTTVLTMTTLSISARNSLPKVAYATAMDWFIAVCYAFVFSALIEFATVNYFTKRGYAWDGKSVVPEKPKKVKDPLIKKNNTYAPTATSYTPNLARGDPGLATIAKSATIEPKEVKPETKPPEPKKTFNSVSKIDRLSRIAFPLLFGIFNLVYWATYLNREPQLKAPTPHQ
T1 sequence (P47870 whole entry): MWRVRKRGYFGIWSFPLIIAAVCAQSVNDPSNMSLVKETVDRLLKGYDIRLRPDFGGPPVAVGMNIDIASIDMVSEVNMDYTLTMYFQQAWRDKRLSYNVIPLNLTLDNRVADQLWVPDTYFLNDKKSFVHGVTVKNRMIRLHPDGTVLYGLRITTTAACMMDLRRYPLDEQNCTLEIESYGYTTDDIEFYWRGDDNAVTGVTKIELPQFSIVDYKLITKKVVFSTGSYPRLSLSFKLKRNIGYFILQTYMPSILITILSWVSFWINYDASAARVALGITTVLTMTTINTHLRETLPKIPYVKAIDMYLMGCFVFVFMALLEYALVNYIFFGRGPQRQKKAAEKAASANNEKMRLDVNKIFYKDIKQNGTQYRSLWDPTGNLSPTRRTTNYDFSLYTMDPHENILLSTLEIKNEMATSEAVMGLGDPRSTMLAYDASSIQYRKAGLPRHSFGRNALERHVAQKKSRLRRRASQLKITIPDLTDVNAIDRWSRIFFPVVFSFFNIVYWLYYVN
T1 sequence (P18507 whole entry): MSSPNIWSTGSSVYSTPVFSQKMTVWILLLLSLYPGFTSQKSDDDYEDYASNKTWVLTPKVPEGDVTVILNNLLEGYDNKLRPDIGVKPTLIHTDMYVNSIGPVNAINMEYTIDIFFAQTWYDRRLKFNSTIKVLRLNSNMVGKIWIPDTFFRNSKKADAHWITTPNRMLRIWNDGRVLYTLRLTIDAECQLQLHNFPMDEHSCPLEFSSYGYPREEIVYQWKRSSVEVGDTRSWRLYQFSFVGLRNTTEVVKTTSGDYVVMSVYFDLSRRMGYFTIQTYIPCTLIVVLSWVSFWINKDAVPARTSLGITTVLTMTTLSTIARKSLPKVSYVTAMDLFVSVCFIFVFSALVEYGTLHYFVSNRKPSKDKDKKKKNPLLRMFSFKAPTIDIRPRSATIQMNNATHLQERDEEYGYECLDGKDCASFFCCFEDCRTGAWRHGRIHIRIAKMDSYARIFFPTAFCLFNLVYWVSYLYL
The assay is described as follows: Binding affinity evaluated by ability to displace [3H]Ro-151788 from recombinant human Gamma-aminobutyric acid A receptor alpha-1-beta-2-gamma-2 expressed in L(tk-)cells. Type of assay: cell-based.

In assay [2] the target is T2, GABA-A receptor; alpha-3/beta-3/gamma-2 (Homo sapiens, UniProt P18507+P28472+P34903).
T2 sequence (P18507 whole entry): T1 sequence (P18507 whole entry)
T2 sequence (P28472 whole entry): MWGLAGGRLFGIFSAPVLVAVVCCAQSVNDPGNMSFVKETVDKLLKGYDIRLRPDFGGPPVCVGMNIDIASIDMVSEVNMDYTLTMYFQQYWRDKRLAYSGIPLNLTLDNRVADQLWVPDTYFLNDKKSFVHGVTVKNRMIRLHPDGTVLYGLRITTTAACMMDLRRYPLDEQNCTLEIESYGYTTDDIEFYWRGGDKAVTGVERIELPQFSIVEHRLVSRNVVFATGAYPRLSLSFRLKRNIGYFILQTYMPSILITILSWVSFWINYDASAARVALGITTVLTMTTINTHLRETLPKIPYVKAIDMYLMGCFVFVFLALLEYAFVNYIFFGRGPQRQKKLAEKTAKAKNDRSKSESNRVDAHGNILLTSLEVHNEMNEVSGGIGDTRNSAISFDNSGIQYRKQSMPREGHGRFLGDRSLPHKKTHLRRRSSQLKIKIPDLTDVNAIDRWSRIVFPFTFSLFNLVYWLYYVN
T2 sequence (P34903 whole entry): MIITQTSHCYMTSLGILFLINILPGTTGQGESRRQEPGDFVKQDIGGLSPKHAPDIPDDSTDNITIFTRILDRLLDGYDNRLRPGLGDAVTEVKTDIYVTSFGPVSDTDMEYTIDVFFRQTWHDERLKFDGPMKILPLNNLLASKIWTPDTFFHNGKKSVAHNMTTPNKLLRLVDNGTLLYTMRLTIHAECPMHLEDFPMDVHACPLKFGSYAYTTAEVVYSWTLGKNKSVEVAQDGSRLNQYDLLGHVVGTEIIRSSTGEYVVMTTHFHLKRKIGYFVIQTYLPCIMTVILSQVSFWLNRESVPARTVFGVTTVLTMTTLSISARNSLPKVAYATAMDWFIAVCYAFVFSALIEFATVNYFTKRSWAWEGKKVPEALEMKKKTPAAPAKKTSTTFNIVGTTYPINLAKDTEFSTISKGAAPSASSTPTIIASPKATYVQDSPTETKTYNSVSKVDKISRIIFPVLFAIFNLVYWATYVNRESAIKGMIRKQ
The assay is described as follows: Binding affinity evaluated by ability to displace [3H]Ro-151788 from recombinant human Gamma-aminobutyric acid A receptor alpha-3-beta-3-gamma-2 expressed in L(tk-)cells. The format is cell-based.

The target in assay [3] is T3, GABA-A receptor; alpha-2/beta-3/gamma-2 (Homo sapiens, UniProt P18507+P28472+P47869).
T3 sequence (P18507 whole entry): T1 sequence (P18507 whole entry)
T3 sequence (P28472 whole entry): T2 sequence (P28472 whole entry)
T3 sequence (P47869 whole entry): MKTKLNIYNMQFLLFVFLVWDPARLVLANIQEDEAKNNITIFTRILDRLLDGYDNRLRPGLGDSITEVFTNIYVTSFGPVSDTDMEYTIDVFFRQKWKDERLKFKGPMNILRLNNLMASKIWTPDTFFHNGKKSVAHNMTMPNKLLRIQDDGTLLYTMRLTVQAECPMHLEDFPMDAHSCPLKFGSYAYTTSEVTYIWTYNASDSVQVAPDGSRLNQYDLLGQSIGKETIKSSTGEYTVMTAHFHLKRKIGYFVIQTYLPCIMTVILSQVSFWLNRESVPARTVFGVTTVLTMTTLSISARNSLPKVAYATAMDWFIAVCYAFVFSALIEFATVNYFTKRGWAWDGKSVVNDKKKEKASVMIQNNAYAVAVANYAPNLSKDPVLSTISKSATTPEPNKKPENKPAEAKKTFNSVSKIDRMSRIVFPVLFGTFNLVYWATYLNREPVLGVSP
Description: Binding affinity evaluated by ability to displace [3H]-Ro-15-1788 from recombinant human Gamma-aminobutyric acid A receptor alpha-2-beta-3-gamma-2 expressed in L(tk-)cells. Type of assay: cell-based.

For assay [4], the target named is T4, GABA-A receptor; alpha-1/beta-2/gamma-2 (Homo sapiens) (UniProt P14867+P47870+P18507). Description: Ability to affect GABA-induced chloride current in Xenopus oocytes transiently expressing human GABA-A alpha-1-beta-2-gamma-2 receptors using two-electrode voltage-clamp electrophysiology at test concentration of 30 uM. The following applies: Oocyte. The format is functional, cell-based. An outline of the steps:
(§1)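 The GABA EC20 (concentration giving 20% of maximal GABA current) was determined separately for each oocyte, range 4–30 μM. Compound was then coapplied with GABA at that EC20 to measure modulation of the current. Mean ± SEM, n = 3-5.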
(Two-electrode voltage clamp holds a large cell at a set potential and records current.)

The target in assay [5] is T4, GABA-A receptor; alpha-1/beta-2/gamma-2 (Homo sapiens). The assay is described as follows: Ability to affect GABA-induced chloride current in Xenopus oocytes transiently expressing human GABA-A alpha-1-beta-2-gamma-2 receptors using two-electrode voltage-clamp electrophysiology at test concentration of 3 uM. The format is functional, cell-based. Particulars: Oocyte. An outline of the steps:
as §1

As for `CCOC(=O)CC1CCCN1C(=O)C(=O)c1c[nH]c2c(OC)cccc12` (centres undefined), the inhibitory constant (Ki) in assay [1] amounted to 460 nM; in assay [2], 320 nM; in assay [3] it was 270 nM.
On to `CCOC(=O)CC1CCCN1C(=O)C(=O)c1c[nH]c2ccccc12` (centres undefined), for which the results for the inhibitory constant (Ki) in assay [1], in assay [2] and in assay [3] were 890 nM, 570 nM and 430 nM, respectively. Moreover, the Efficacy in assay [4] came to 28%.
Turning to `O=C(C(=O)N1CCCC(C(=O)OCc2ccccc2)C1)c1c[nH]c2ccccc12` (centres undefined), the Ki in assay [1] came to 77 nM; in assay [2], 91 nM; in assay [3] it was 180 nM.
The corresponding values for `CCOC(=O)C1CCCN(C(=O)C(=O)c2c[nH]c3ccccc23)C1` (centres undefined) are 880 nM, 990 nM and 390 nM.
The corresponding values for `O=C(C(=O)N1CCCC1Cc1ccccc1)c1c[nH]c2ccccc12` (centres undefined) are 440 nM, 960 nM and 830 nM.
The corresponding values for `CCOC(=O)[C@@H]1C[C@@H](C(=O)OCC)CN(C(=O)C(=O)c2c[nH]c3ccccc23)C1` are 400 nM, 250 nM and 200 nM.
For `CCOC(=O)CC1CCCN1C(=O)C(=O)c1c[nH]c2c(C)cccc12` (centres undefined), the values for the inhibitory constant (Ki) in assay [1], in assay [2] and in assay [3] were 510 nM, 500 nM and 440 nM, respectively.
As for `CN(Cc1ccccc1)C(=O)C1CCCN(C(=O)C(=O)c2c[nH]c3ccccc23)C1` (centres undefined), the Ki in assay [1] was found to be 14 nM; in assay [2], 96 nM; in assay [3], 40 nM.
The corresponding values for `CN(Cc1ccccc1)C(=O)[C@@H]1CCCN(C(=O)C(=O)c2c[nH]c3ccccc23)C1` are 7.3 nM, 50 nM and 19 nM.
Take `O=C(C(=O)N1CCCC(C(=O)NCc2ccccc2)C1)c1c[nH]c2ccccc12` (centres undefined): the results for the Ki in assay [1], in assay [2] and in assay [3] were 300 nM, 1500 nM and 970 nM, respectively.
The corresponding values for `CCOC(=O)[C@@H]1C[C@H](C(=O)OCC)CN(C(=O)C(=O)c2c[nH]c3ccccc23)C1` are 14 nM, 23 nM and 22 nM.
As for `O=C(C(=O)N1CCc2ccccc2C1)c1c[nH]c2ccccc12`, the Ki stood at 380 nM in assay [1], 720 nM in assay [2] and 680 nM in assay [3].
For `CN(Cc1ccccc1)C(=O)[C@H]1CCCN(C(=O)C(=O)c2c[nH]c3ccccc23)C1`, the Ki worked out at 140 nM in assay [1], 670 nM in assay [2] and 250 nM in assay [3].
Turning to `O=C(C(=O)N1Cc2ccccc2C1)c1c[nH]c2ccccc12`, the inhibition constant (Ki) was 200 nM in assay [1], 19000 nM in assay [2] and 1300 nM in assay [3]. For the same compound, the Efficacy in assay [5] is 64%.

A word on the Ki: it is the equilibrium dissociation constant of an inhibitor or competing ligand from its target.
